In ChEMBL document CHEMBL1152810, “Microwave synthesis and evaluation of phenacylhomoserine lactones as anticancer compounds that minimally activate quorum sensing pathways in Pseudomonas aeruginosa” (J Med Chem, 2009) one finds IC50 and Activity data, which are given here for 25 compounds.

Data set [1] concerns PC-3. The data set can be described thus: Cytotoxicity against human PC3 cells after 5 days by SRB assay. As to conditions: PC-3, 120 h. Type of data set: functional, cell-based. A digest of the protocol:
(§1)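 Cells grown in phenol-red-free RPMI-1640 with 10% dialyzed FBS and no antibiotics, at 37 °C and 5% CO₂. H630-1 was kept in 1 µM 5-FU until 1 week before use. Compounds were dried from EtOH (10× final) into wells, in duplicate or quadruplicate. Seeding per well: H630 2×10³, H630-1 4×10³, PC3 2×10³. After 5 days, cells were TCA-fixed, stained with 0.4% SRB, dye dissolved in Tris, OD570 read.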

Data set [2] deals with NCI-H630. Nature of the data set: Cytotoxicity against 5FU-resistant human NCI-H630 cells after 5 days by SRB assay. Type of data set: functional, cell-based. To be noted: NCI-H630, 120 h. A digest of the protocol: as §1
(In general: The SRB assay estimates cell density from bound dye.)

For data set [3], the system named is Pseudomonas aeruginosa. Nature of the data set: Toxicity assessed as activation of quorum sensing signalling in Pseudomonas aeruginosa MW1 carrying (lasI-,rhlI-) pUM15 containing rsa::gfp fusion gene at 33 uM by LasR-dependent green fluorescence protein reporter assay. Format: organism-based. To be noted: in vivo. (A reporter such as luciferase makes a cellular process visible.)

The test system of data set [4] is NCI-H630. The data set can be described thus: Cytotoxicity against human NCI-H630 cells after 5 days by SRB assay. Format: functional, cell-based. To be noted: NCI-H630, 120 h. A digest of the protocol:
as §1

In data set [5] the test system is Pseudomonas aeruginosa. Nature of the data set: Toxicity assessed as activation of quorum sensing signalling in Pseudomonas aeruginosa MW1 carrying (lasI-,rhlI-) pUM15 containing rsa::gfp fusion gene at 0.3 uM by LasR-dependent green fluorescence protein reporter assay. As to conditions: in vivo. Type of data set: organism-based.

As a reminder, the IC50 is the concentration needed to halve the response being measured. Take `O=C(CCCCCCCCCc1ccccc1)CC(=O)N[C@H]1CCOC1=O`: the IC50 was 4 µM in data set [1], 13 µM in data set [2] and 16 µM in data set [4]. For the same compound, the Activity result in data set [3] was “Non-toxic”.
Regarding `O=C(CCCCCCCc1ccccc1)CC(=O)N[C@H]1CCOC1=O`, the results for the half-maximal inhibitory concentration (IC50) in data set [1], in data set [2] and in data set [4] were 2 µM, 10 µM and 42 µM, respectively.
`O=C(CCCCCCCCCCCc1ccccc1)CC(=O)N[C@H]1CCOC1=O`: the half-inhibitory concentration (IC50) amounted to 4 µM in data set [1], 27 µM in data set [2] and 33 µM in data set [4]. Also, the Activity entry in data set [3] is recorded as “Non-toxic”.
`O=C(CCCCCc1ccccc1)CC(=O)N[C@H]1CCOC1=O`: the half-inhibitory concentration (IC50) in data set [1] was 9 µM; in data set [2], 24 µM; in data set [4], 44 µM.
Turning to `O=C(CCCCCCc1ccccc1)CC(=O)N[C@H]1CCOC1=O`, the IC50 in data set [1] was 9 µM; in data set [2], 27 µM; in data set [4], 65 µM.
`O=C(CCCCCCCCCCc1ccccc1)N[C@H]1CCOC1=O`: the figures for the concentration for half-maximal inhibition (IC50) in data set [1], in data set [2] and in data set [4] were 66 µM, 66 µM and 70 µM, respectively.
`O=C(CCCc1ccccc1)N[C@H]1CCOC1=O`: the IC50 in data set [1], in data set [2] and in data set [4] was above 100 µM in each case.
Regarding `O=C(CCCCCCCc1ccccc1)N[C@H]1CCOC1=O`, the IC50 in data set [1] was 85 µM; in data set [2], above 100 µM; in data set [4], above 100 µM.
For `O=C(CCCCCCCCc1ccccc1)N[C@H]1CCOC1=O`, the IC50 in data set [1] was 67 µM; in data set [2], above 100 µM; in data set [4] it was above 100 µM.
Regarding `O=C(CCCCCCCCCCc1ccccc1)CC(=O)N[C@H]1CCOC1=O`, the figures for the IC50 in data set [1], in data set [2] and in data set [4] were 2 µM, 14 µM and 23 µM, respectively. Also, the Activity result in data set [3] is reported as “Non-toxic”.
In the case of `O=C(CCCCc1ccccc1)CC(=O)N[C@H]1CCOC1=O`, the IC50 was 83 µM in data set [1], 80 µM in data set [2] and above 100 µM in data set [4].
Consider `O=C(CC(=O)c1ccccc1)N[C@H]1CCOC1=O`, for which the IC50 in data set [1], in data set [2] and in data set [4] was above 100 µM each time.
Regarding `O=C(Cc1ccccc1)N[C@H]1CCOC1=O`, the 50% inhibitory concentration (IC50) in data set [1], in data set [2] and in data set [4] was above 100 µM throughout.
As to `O=C(CC(=O)N[C@H]1CCOC1=O)Cc1ccccc1`, the IC50 in data set [1], in data set [2] and in data set [4] was above 100 µM each time.
On to `O=C(CCCCCc1ccccc1)N[C@H]1CCOC1=O`, for which the 50% inhibitory concentration (IC50) in data set [1], in data set [2] and in data set [4] was above 100 µM each time.
`O=C(CCCc1ccccc1)CC(=O)N[C@H]1CCOC1=O`: the concentration for half-maximal inhibition (IC50) in data set [1], in data set [2] and in data set [4] was above 100 µM throughout.
As for `O=C(CCCCCCc1ccccc1)N[C@H]1CCOC1=O`, the IC50 in data set [1], in data set [2] and in data set [4] was above 100 µM in each case.
On to `O=C(CCCCCCCCCc1ccccc1)CC(=O)N[C@@H]1CCOC1=O`, for which the IC50 in data set [1], in data set [2] and in data set [4] was above 100 µM each time.
Regarding `O=C(CCc1ccccc1)N[C@H]1CCOC1=O`, the IC50 in data set [1], in data set [2] and in data set [4] was above 100 µM each time.
As to `O=C(CCCCCCCCc1ccccc1)CC(=O)N[C@H]1CCOC1=O`, the figures for the IC50 in data set [1], in data set [2] and in data set [4] were 4 µM, 10 µM and 11 µM, respectively.
On the same counts, the results for `O=C(CCCCCCCCCCCc1ccccc1)N[C@H]1CCOC1=O` are above 100 µM, above 100 µM and above 100 µM.
Regarding `O=C(CCCCCCCCCc1ccccc1)N[C@H]1CCOC1=O`, the half-maximal inhibitory concentration (IC50) in data set [1] is 75 µM; in data set [2], above 100 µM; in data set [4] it was above 100 µM.
Regarding `O=C(CCCCc1ccccc1)N[C@H]1CCOC1=O`, the half-inhibitory concentration (IC50) in data set [1], in data set [2] and in data set [4] was above 100 µM each time.
In the case of `O=C(CCc1ccccc1)CC(=O)N[C@H]1CCOC1=O`, the 50% inhibitory concentration (IC50) in data set [1], in data set [2] and in data set [4] was above 100 µM in each case.
Consider `CCCCCCCCCC(=O)CC(=O)N[C@H]1CCOC1=O`, for which the concentration for half-maximal inhibition (IC50) was found to be 5 µM in data set [1], 12 µM in data set [2] and 34 µM in data set [4]. Besides, the Activity result in data set [5] is “Toxic”.
